# procasp7 counter – procaspase-7 activators, primary screen, counter-screen for procaspase-3 activator project, biochemical, absorbance, HTS, human. actives 0.093% (n = 330,000). activation, % at 8.5 µM. recombinant procaspase-7, Ac-DEVD-pNA absorbance 405 nm; D23A/D198A/D206A triple mutant, cannot self-cleave; scale: DMSO 0, 5 µM enzyme 100. AID 463210, 2010;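 active means percent activation above the screen-wide mean plus 3 SD, cut at about 25% in these data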
#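 Assay system: Uncleavable procaspase-7 mutant enzyme; Input: 2 µM procaspase-7 mutant as dispensed; Also added: DEVD-pNA substrate; Medium: Zinc-free HEPES pH 7.4 with 300 mM NaCl, 0.01% Triton X-100; Timing: 1 h compound preincubation, 2 h substrate cleavage, 25 °C; Measured by: Epi-absorbance of released pNA at 405 nm, two timepoints.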
# PolyA inhibitor – polyadenylation inhibitors in yeast reporter cells, primary screen, luminescence, S. cerevisiae; S. cerevisiae SKY197-pL101 polyadenylation reporter, beta-gal luminescence; efflux-impaired pdr1/pdr3 knockout yeast; score 100 = 6 SD above DMSO; activity score, % at 12 µM; actives 0.02% (n = 300,000);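 active means lowest replicate activity score at least 50, where 100 means six control SD above control mean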;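 further: yeast exposed to compound for 9 h at 30 °C; higher score means more reporter readthrough which indicates perturbed polyadenylation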
# AHR act – AHR activators, primary screen, cell-based, luminescence, luciferase reporter, human; Aryl hydrocarbon receptor (Homo sapiens), P35869; AHR-responsive luciferase reporter cells; activation, % at 5 µM; actives 2.5% (n = 320,000); AID 2796, 2010; in the data active means activation above about 47%;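 further: 0% = vehicle wells and 100% = reference agonist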
# Target sequence (P35869 whole entry, looked up): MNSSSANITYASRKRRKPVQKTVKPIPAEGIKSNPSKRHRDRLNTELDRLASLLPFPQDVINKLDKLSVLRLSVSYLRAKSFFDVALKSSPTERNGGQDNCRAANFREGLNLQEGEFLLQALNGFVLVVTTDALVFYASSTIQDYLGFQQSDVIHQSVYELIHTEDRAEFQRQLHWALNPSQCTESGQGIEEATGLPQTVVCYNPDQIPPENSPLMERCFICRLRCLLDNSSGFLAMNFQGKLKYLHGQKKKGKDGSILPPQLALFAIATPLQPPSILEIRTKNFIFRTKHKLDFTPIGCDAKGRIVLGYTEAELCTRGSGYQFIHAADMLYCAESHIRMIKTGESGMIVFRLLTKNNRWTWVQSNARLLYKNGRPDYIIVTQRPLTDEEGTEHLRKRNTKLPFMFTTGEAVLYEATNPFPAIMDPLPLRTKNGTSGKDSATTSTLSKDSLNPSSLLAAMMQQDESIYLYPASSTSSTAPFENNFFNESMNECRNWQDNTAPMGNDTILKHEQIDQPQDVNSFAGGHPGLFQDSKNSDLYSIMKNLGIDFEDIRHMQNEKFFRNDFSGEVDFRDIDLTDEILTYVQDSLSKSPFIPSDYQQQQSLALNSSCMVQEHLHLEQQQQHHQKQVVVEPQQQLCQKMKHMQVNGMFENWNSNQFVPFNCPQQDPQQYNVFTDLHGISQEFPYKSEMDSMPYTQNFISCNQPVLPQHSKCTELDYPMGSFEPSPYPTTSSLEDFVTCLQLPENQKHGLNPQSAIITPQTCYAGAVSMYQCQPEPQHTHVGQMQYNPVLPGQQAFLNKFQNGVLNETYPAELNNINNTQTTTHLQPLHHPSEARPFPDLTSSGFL
# proCasp3 act – activators of human procaspase-3 D3A mutant, primary screen, biochemical, absorbance, PC-3 D3A mutant, single concentration; Caspase-3 (Homo sapiens), P42574; recombinant procaspase-3 D3A, Ac-DEVD-pNA absorbance 405 nm; activation, % at 8.5 µM; actives 0.11% (n = 330,000); AID 463141, 2010;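 active means activation above the mean of all tested compounds plus 3 SD, cut at about 21% in these data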;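 further: 0% = DMSO alone and 100% = DMSO wells spiked with extra 5 µM PC-3 D3A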
#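 Technique: 405 nm absorbance of p-nitroaniline, reads at 0 and 120 min; Test system: Procaspase-3 D3A mutant; Incubation: 1 h enzyme-compound preincubation, then 2 h substrate reaction, 25 °C; Repeats: singlicate, each compound tested once; Benchmarks: low control DMSO wells, high control DMSO plus 5 µM PC-3 D3A.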
# * = called active by the depositor; ? = inconclusive; / = not tested or not shown. Sampled rows, rich in hits. Any-hit rate of the full collection: about 2.6%.
SMILES,procasp7 counter,PolyA inhibitor,AHR act,proCasp3 act
Cc1cccc(Nc2nc(-c3ccncc3)cs2)c1,-4,-12,54*,5
COc1ccc(OC)c(CCNC(=O)CC2Oc3ccccc3NC2=O)c1 (stereo not drawn),1,-5,52*,-1
CCOC(=O)Cc1c(C)nc2c(-c3ccc(Cl)cc3)cnn2c1C,4,-2,65*,7
CCN(C(=O)CSc1nc2ccccc2[nH]1)C1CCS(=O)(=O)C1 (stereo not drawn),10,/,-2,8
CC(C)(CO)[C@@H](O)C(=O)NCCC(=O)O,14,/,-1,7
O=C(O)c1ccccc1Nc1ccnc(C(F)(F)F)c1,8,7,1,4
CC(C)(C)OC(=O)C[C@H]1C/C=C\C[C@@H](CC(=O)NCCO)C(=O)NCCOC1=O,15,/,-1,-6
Cn1nc(-c2ccc(Cl)cc2)c2cc(C(=O)NCCCN3CCOCC3)sc21,-4,?,55*,-1
Cc1cccn2c(=O)c3cc(C(=O)NC4CCCC4)c(=N)n(C4CCCC4)c3nc12,-5,-5,54*,-7
C/C(=N/NC(=O)CC1N=C(Cc2ccccc2)NNC1=O)c1cccnc1 (stereo not drawn),-3,3,62*,3
COc1cc(N2CCCC2)c(OC)cc1/C=C1/NC(=S)NC1=O,-23,8,66*,-6
CC1=C(C(=O)Nc2cc(C(=O)N3CCN(c4cccc(C)c4C)CC3)ccc2C)SCCO1,-2,8,0,5
Cc1ccc(C)c(OC(=O)c2cccnc2Cl)c1C,6,-2,3,1
Cc1ccc(-c2cn3cccnc3n2)cc1NC(=O)c1c(-c2ccccc2Cl)noc1C,-7,-25,48*,5
CSc1cccc(NC(=O)/C=C/c2cccc(Cl)c2)c1,0,9,-6,-2
Cc1ccc(NC(=O)c2ccc(Cl)nc2)cc1,2,-10,20,1
CCCn1c(=N)c(C(=O)NC2CCCC2)cc2c(=O)n3cccc(C)c3nc21,-2,-5,57*,-12
Cn1c(SCC(=O)Nc2ccc(F)cc2F)nnc1-c1cccnc1,-1,-13,48*,6
Cc1nc2ccc(S(=O)(=O)Nc3cccc(-c4nc5cccnc5s4)c3C)cc2s1,7,-1,1,-4
O=C(Cn1nc(C(=O)O)c2ccccc2c1=O)NC12CC3CC(CC(C3)C1)C2,-7,10,1,-1
Nc1nnc(SCC(=O)NNC(=O)c2ccc(F)cc2)s1,-5,/,-1,-3
CCCOC(=O)C1=C(C)N(C)C(=O)NC1c1cc2c(cc1[N+](=O)[O-])OCO2 (stereo not drawn),-15,-4,60*,0
C(=N\Nc1ncnc2sc3c(c12)CCC3)/c1cccs1,-7,-19,56*,4
O=C(CN1C(=O)C2C3C=CC(C4CC34)C2C1=O)Nc1cnc2ccccc2c1 (stereo not drawn),-2,-2,13,-1
Fc1ccc(-c2noc(-c3ccc4c(c3)CCO4)n2)cc1,-1,6,62*,6
SMILES,procasp7 counter,PolyA inhibitor,AHR act,proCasp3 act
CC1(C)Cc2nc3oc4c(NCCCN5CCOCC5)ncnc4c3cc2CO1,6,-9,8,-3
COc1ccc(C(=O)Nc2cccc(C(=O)N/N=C/c3ccc(OC)cc3OC)c2)cc1,9,3,36,0
CSc1nc2c(C)c(C)c(C)c(C)c2[nH]1,0,-5,47*,2
Nc1ncnc2c1ncn2[C@@H]1O[C@H](CNC(=O)[C@@H]2CCCN2S(=O)(=O)c2ccc(F)cc2)[C@@H](O)[C@H]1O,8,/,/,0
O=C(NNC(=O)c1sccc1-n1cccc1)c1cccs1,-6,18,47*,2
COc1ccc(Nc2nc(N)nc(COc3ccc(OC)cc3)n2)cc1,6,-3,60*,-4
CN(CCc1ccccc1)C(=O)c1cc(COc2ccc(F)cc2Cl)on1,-1,-21,2,6
Cc1ccccc1NC(=O)OCc1ccccc1,10,21,-5,1
Cn1ncc([N+](=O)[O-])c1C(=O)Nc1ccc(C2CCCCC2)cc1,-11,-10,34,-5
C(=C\c1nc(N2CCCCCC2)c2ccccc2n1)/c1ccccc1,5,-6,78*,9
c1ccc(-c2noc(CN3CCCC(OCc4ccccn4)C3)n2)cc1 (stereo not drawn),1,6,4,9
Fc1ccccc1Nc1nc(NCc2ccco2)nc(N2CCOCC2)n1,0,-24,54*,9
NCCCn1c(C(=O)c2ccc(Cl)cc2)c2ccc([N+](=O)[O-])cc2[n+]1[O-],-4,3,41,2
COc1ccc(/C=C(\C#N)c2nc3ccccc3[nH]2)cc1O,/,23,/,/
N/C(=N\OC(=O)c1ccc(Cl)c(Cl)c1)c1ccccn1,-11,-20,72*,-4
O=C(N/N=C/c1c(F)cccc1Cl)c1ccc(Cn2cc(Br)cn2)o1,11,13,49*,10
O=C(Nc1ccc2c(c1)OCO2)C1CCCN(S(=O)(=O)c2cccs2)C1 (stereo not drawn),3,5,66*,-3
Cn1nc(-c2ccc(Cl)cc2)c2cc(C(=O)NCCN3CCOCC3)sc21,1,-14,50*,0
Cc1cc(C)cc(NC(=O)Nc2cccc(S(N)(=O)=O)c2)c1,2,-3,58*,-2
Cc1nc(NC(=O)c2ccccc2)sc1-c1csc(Nc2ccc(Cl)cc2Cl)n1,-21,-7,43,-6
CCn1ncc(Br)c1C(=O)Nc1cc(C)on1,/,-8,/,/
Cn1c(O)c(N=Nc2ccc(F)cc2)c2ccccc21,-21,-29,44,-24
CC1Oc2ccccc2N(CC(=O)NCCCN2CCOCC2)C1=O (stereo not drawn),4,16,-4,6
Cc1ccc2occ(/C=N/O)c(=O)c2c1,1,1,18,2
COc1cc(C2/C(=C(\O)c3ccc4c(c3)CC(C)O4)C(=O)C(=O)N2CCN2CCOCC2)cc(OC)c1OC (stereo not drawn),-28,20,-2,1
C/C(CC(=O)Nc1ccc(N(C)C)cc1)=N\NC(=O)c1cnccn1,-6,-6,52*,4
CCc1cc2ccc(C)cc2nc1SCC(=O)N1CCN(C(=O)c2ccco2)CC1,-5,-17,52*,-8
Cc1ccc2nc(SCc3nnc(-c4ccccc4Br)o3)[nH]c2c1,-17,-13,52*,0
COc1ccccc1N(C(=O)c1csnn1)C(C(=O)NC1CCCC1)c1ccccc1 (stereo not drawn),0,-3,0,7
